Several values for one entry are separate records, joined by “and”; a condition that tells them apart may be missing. Identical values can stand only once. Like-named read-outs stand apart in the source and are kept apart here.
Tests used:
wild type cytochrome bo3 [1] = biological target: T1, wild type cytochrome bo3 (Escherichia coli, UniProt P0ABI8); test: steady state ubiquinol-1 oxidase activity; assay type: biochemical, E. coli; settings: for pattern of inhibition: double-reciprocal plot vs ubiquinol-1
T1 sequence (P0ABJ1 25-315): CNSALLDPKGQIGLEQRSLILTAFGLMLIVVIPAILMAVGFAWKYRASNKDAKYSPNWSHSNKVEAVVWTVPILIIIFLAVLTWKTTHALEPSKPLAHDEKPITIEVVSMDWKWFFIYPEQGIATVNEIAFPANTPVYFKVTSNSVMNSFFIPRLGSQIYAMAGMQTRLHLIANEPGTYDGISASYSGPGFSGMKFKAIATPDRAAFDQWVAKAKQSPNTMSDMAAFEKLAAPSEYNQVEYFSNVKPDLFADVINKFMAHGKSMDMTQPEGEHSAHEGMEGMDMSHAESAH
T1 sequence (P0ABJ3 whole entry, further chain): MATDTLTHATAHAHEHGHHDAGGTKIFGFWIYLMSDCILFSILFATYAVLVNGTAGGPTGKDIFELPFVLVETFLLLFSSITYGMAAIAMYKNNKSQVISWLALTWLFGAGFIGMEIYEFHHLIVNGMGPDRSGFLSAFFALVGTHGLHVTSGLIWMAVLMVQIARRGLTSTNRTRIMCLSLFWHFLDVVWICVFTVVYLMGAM
T1 sequence (P0ABJ6 whole entry, further chain): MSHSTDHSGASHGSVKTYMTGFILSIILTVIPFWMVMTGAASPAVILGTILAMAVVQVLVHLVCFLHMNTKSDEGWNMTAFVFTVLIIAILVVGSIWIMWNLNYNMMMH
T1 sequence (P0ABI8 whole entry): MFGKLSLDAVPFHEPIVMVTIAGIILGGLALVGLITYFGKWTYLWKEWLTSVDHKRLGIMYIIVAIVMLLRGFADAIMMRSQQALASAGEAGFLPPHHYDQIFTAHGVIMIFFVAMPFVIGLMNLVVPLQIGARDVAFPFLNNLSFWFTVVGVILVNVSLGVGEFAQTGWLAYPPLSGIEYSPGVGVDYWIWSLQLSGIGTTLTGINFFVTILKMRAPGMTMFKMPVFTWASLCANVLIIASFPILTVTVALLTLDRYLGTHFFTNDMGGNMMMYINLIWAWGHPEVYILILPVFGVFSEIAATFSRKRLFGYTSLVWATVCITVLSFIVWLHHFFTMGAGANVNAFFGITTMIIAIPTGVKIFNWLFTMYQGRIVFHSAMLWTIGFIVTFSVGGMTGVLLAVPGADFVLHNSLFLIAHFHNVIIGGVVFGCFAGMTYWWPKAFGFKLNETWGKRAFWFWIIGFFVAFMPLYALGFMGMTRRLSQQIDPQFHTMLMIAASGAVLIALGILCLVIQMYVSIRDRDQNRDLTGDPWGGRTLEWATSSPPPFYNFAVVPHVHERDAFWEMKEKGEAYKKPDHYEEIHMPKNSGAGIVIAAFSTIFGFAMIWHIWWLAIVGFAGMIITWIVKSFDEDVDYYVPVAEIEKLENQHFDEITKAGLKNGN

wild type cytochrome bo3 [2] = biological target: T1, wild type cytochrome bo3; test: EPR of the semiquinone formed at the QH-site; assay type: biochemical, E. coli; settings: excess (5-fold) of inhibitor
Summary of the method: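 Continuous-wave X-band EPR of wild-type enzyme purified in dodecylmaltoside, carrying bound ubiquinone-8 at the QH site. Enzyme was incubated with a 5-fold excess of test compound, at 50 μM enzyme in one series. Sample preparation followed earlier published methods.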

wild type cytochrome bo3 [3] = biological target: T1, wild type cytochrome bo3; test: HQNO binding monitored by fluorescence anisotropy; set-up: species or system E. coli; settings: for Kd: read-out: Kd HQNO
[4] = biological target: wild type cytochrome bo3 (no bound Q8) (Escherichia coli, UniProt P0ABI8); test: HQNO binding monitored by fluorescence anisotropy; set-up: species or system E. coli; settings: read-out: Kd HQNO
Chain of wild type cytochrome bo3 (no bound Q8) (P0ABJ3 whole entry): as the sequence (P0ABJ3 whole entry, further chain) above
Chain of wild type cytochrome bo3 (no bound Q8) (P0ABJ1 25-315, further chain): as the sequence (P0ABJ1 25-315) above
Chain of wild type cytochrome bo3 (no bound Q8) (P0ABI8 whole entry): as the sequence (P0ABI8 whole entry) above
Chain of wild type cytochrome bo3 (no bound Q8) (P0ABJ6 whole entry, further chain): as the sequence (P0ABJ6 whole entry, further chain) above
Summary of the method: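 Quinone-free enzyme was made by diluting ≥50-fold into 50 mM K2HPO4, 0.1% Triton X-100, pH 8.3, and binding to Ni-NTA for several hours at 4 °C. It was washed into dodecylmaltoside, eluted with 100 mM imidazole and dialysed. Enzyme was titrated into pH 8.3 dodecylmaltoside buffer holding fixed 1 μM test compound. Anisotropy was read at ex 341/em 480 nm against a ligand-free control, and fit with an independent-sites model.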

cytochrome bo3 D188A [5] = biological target: T2, cytochrome bo3 D188A (Escherichia coli, UniProt P0ABI8, D188A); test: HQNO binding monitored by fluorescence anisotropy; set-up: species or system E. coli; settings: read-out: Kd HQNO
T2 sequence (P0ABI8 whole entry D188A): as the sequence (P0ABI8 whole entry) above, with D188A counted along it
T2 sequence (P0ABJ6 whole entry, further chain): as the sequence (P0ABJ6 whole entry, further chain) above
T2 sequence (P0ABJ3 whole entry, stated change not applied, further chain): as the sequence (P0ABJ3 whole entry, further chain) above
T2 sequence (P0ABJ1 25-315, further chain): as the sequence (P0ABJ1 25-315) above

cytochrome bo3 D188N [6] = biological target: T3, cytochrome bo3 D188N (Escherichia coli, UniProt P0ABI8, D188N); test: HQNO binding monitored by fluorescence anisotropy; set-up: species or system E. coli; settings: read-out: Kd HQNO
T3 sequence (P0ABI8 whole entry D188N): as the sequence (P0ABI8 whole entry) above, with D188N counted along it
T3 sequence (P0ABJ3 whole entry, stated change not applied, further chain): as the sequence (P0ABJ3 whole entry, further chain) above
T3 sequence (P0ABJ6 whole entry, further chain): as the sequence (P0ABJ6 whole entry, further chain) above
T3 sequence (P0ABJ1 25-315, further chain): as the sequence (P0ABJ1 25-315) above

cytochrome bo3 R257Q [7] = biological target: T4, cytochrome bo3 R257Q (Escherichia coli, UniProt P0ABI8, R257Q); test: HQNO binding monitored by fluorescence anisotropy; set-up: species or system E. coli; settings: read-out: Kd HQNO
T4 sequence (P0ABJ1 25-315): as above
T4 sequence (P0ABI8 whole entry R257Q): as the sequence (P0ABI8 whole entry) above, with R257Q counted along it
T4 sequence (P0ABJ3 whole entry, further chain): as the sequence (P0ABJ3 whole entry, further chain) above
T4 sequence (P0ABJ6 whole entry, further chain): as the sequence (P0ABJ6 whole entry, further chain) above

cytochrome bo3 W^II136A [8] = biological target: cytochrome bo3 W^II136A (Escherichia coli, UniProt P0ABI8); test: HQNO binding monitored by fluorescence anisotropy; set-up: species or system E. coli; settings: read-out: Kd HQNO
Chain of cytochrome bo3 W^II136A (Escherichia coli, UniProt P0ABI8) (P0ABJ6 whole entry): as the sequence (P0ABJ6 whole entry, further chain) above
Chain of cytochrome bo3 W^II136A (Escherichia coli, UniProt P0ABI8) (P0ABJ3 whole entry, further chain): as the sequence (P0ABJ3 whole entry, further chain) above
Chain of cytochrome bo3 W^II136A (Escherichia coli, UniProt P0ABI8) (P0ABI8 whole entry): as the sequence (P0ABI8 whole entry) above
Chain of cytochrome bo3 W^II136A (Escherichia coli, UniProt P0ABI8) (P0ABJ1 25-315 W136A, further chain): as the sequence (P0ABJ1 25-315) above, with W112A counted along it

cytochrome bo3 H98S = cytochrome bo3 H98S (Escherichia coli, UniProt P0ABI8, H98S); test: HQNO binding monitored by fluorescence anisotropy; set-up: species or system E. coli; settings: read-out: Kd HQNO
Chain of cytochrome bo3 H98S (P0ABI8 whole entry H98S): as the sequence (P0ABI8 whole entry) above, with H98S counted along it
Chain of cytochrome bo3 H98S (P0ABJ3 whole entry, further chain): as the sequence (P0ABJ3 whole entry, further chain) above
Chain of cytochrome bo3 H98S (P0ABJ6 whole entry, further chain): as the sequence (P0ABJ6 whole entry, further chain) above
Chain of cytochrome bo3 H98S (P0ABJ1 25-315, further chain): as the sequence (P0ABJ1 25-315) above

cytochrome bo3 D188A [9] = biological target: T2, cytochrome bo3 D188A; test: steady state ubiquinol-1 oxidase activity; assay type: biochemical, E. coli; settings: read-out: KM UQ1H2
cytochrome bo3 D188N [10] = biological target: T3, cytochrome bo3 D188N; test: steady state ubiquinol-1 oxidase activity; assay type: biochemical, E. coli; settings: read-out: KM UQ1H2
cytochrome bo3 R257Q [11] = biological target: T4, cytochrome bo3 R257Q; test: steady state ubiquinol-1 oxidase activity; assay type: biochemical, E. coli; settings: read-out: KM UQ1H2
cytochrome bo3 W^II136A [12] = biological target: cytochrome bo3 W^II136A (Escherichia coli, UniProt P0ABI8+P0ABJ1, W136A); test: steady state ubiquinol-1 oxidase activity; assay type: biochemical, E. coli; settings: read-out: KM UQ1H2
Chain of cytochrome bo3 W^II136A (Escherichia coli, UniProt P0ABI8+P0ABJ1, W136A) (P0ABI8 whole entry): as the sequence (P0ABI8 whole entry) above
Chain of cytochrome bo3 W^II136A (Escherichia coli, UniProt P0ABI8+P0ABJ1, W136A) (P0ABJ6 whole entry, further chain): as the sequence (P0ABJ6 whole entry, further chain) above
Chain of cytochrome bo3 W^II136A (Escherichia coli, UniProt P0ABI8+P0ABJ1, W136A) (P0ABJ1 25-315 W136A): as the sequence (P0ABJ1 25-315) above, with W112A counted along it
Chain of cytochrome bo3 W^II136A (Escherichia coli, UniProt P0ABI8+P0ABJ1, W136A) (P0ABJ3 whole entry, further chain): as the sequence (P0ABJ3 whole entry, further chain) above

Row | SMILES | pattern of inhibition (wild type cytochrome bo3 [1]) | effect on formation of the semiquinone at the QH-site (EPR signal) (wild type cytochrome bo3 [2]) | Ki (wild type cytochrome bo3 [1]; read-out: Ki, inhibition of ubiquinol-1 oxidase activity by HQNO, coupled assay, enzyme with ubiquinone-8 bound to the QH site) [µM] | Kd (wild type cytochrome bo3 [3]; wild type + 300 μM Q1) [µM] | Kd (wild type cytochrome bo3 [3]; wild type + 1500 μM Q1) [µM] | Kd (wild type cytochrome bo3 [3]; wild type, one equivalent of ubiquinone-8 bound, 1 μM HQNO, pH 8.3) [µM] | number of HQNO binding sites (best fit, independent sites model) (wild type cytochrome bo3 [3]; wild type with ubiquinone-8 bound) | Kd [4] [µM] | Kd (cytochrome bo3 D188A [5]) [µM] | Kd (cytochrome bo3 D188N [6]) [µM] | Kd (cytochrome bo3 R257Q [7]) [µM] | Kd (cytochrome bo3 W^II136A [8]) [µM] | Kd (cytochrome bo3 H98S) [µM] | Km (wild type cytochrome bo3 [1]; read-out: KM UQ1H2, wild type) [µM] | Km (cytochrome bo3 D188A [9]) [µM] | Km (cytochrome bo3 D188N [10]) [µM] | Km (cytochrome bo3 R257Q [11]) [µM] | Km (cytochrome bo3 W^II136A [12]) [µM]
1 | CCCCCCCCCCc1c(C)c(=O)c2ccccc2n1O [AC1-10, aurachin C1-10] | competitive | prevents formation of the semiquinone EPR signal |  |  |  |  |  |  |  |  |  |  |  |  |  |  |  | 
2 | CCCCCCCc1cc(=O)c2ccccc2n1O [HQNO] | noncompetitive | prevents formation of the semiquinone | 0.74 | 4.1 | 6.8 | 4 | 1.1 and 1 | 5.8 | 5 | 4 | 4 | 4.1 | 3.6 |  |  |  |  | 
3 | COc1c(O)c(C)c(CC=C(C)C)c(O)c1OC [UQ1H2, ubiquinol-1] |  |  |  |  |  |  |  |  |  |  |  |  |  | 53 | 56 | 52 | 60 | 63

Source: article PMC2922442 (Biochimica et biophysica acta, 2010)
